# According to PMC11843914 (RSC Advances, 2025):
# Legend:
# Assay type in all cases: cell-based
# [1] = tested on: MCF-7 (breast cancer); test: MTT cell viability assay, MCF-7; conditions: Homo sapiens; for IC50: MCF7, 48 h, read-out: IC50 values, MCF-7; for cytotoxicity at 100 µM: MCF7, read-out: Cytotoxicity %, MCF-7
# In short: (§1)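 MTT viability assay on human cell lines: MCF-7, HCT-116, PC3 and normal BJ-1. Test compounds were first screened at 100 μM. IC50 values came from a concentration series of 100 μM down to 12.5 μM.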
# [2] = tested on: HCT-116 (colon cancer); test: MTT cell viability assay, HCT-116; conditions: Homo sapiens; for IC50: HCT-116, 48 h, read-out: IC50 values, HCT-116; for cytotoxicity at 100 µM: HCT-116, read-out: Cytotoxicity %, HCT-116
# In short: as §1
# [3] = tested on: PC3 (prostate cancer); test: MTT cell viability assay, PC3; conditions: Homo sapiens; for IC50: 48 h, read-out: IC50 values, PC3; for cytotoxicity at 100 µM: read-out: Cytotoxicity %, PC3
# In short: as §1
IC50 [1] [µM],IC50 [2] [µM],IC50 [3] [µM],Structure (SMILES),cytotoxicity at 100 µM [1] [%],cytotoxicity at 100 µM [2] [%],cytotoxicity at 100 µM [3] [%]
78.4 ± 4.2,29.2 ± 1.7,> 200,"O=c1[nH]cc(F)c(=O)[nH]1 [5-FU, 5-fluorouracil, reference compound]",–,–,–
–,102 ± 2.1,–,"O=C(NN=Cc1ccc(O)cc1)c1nc2ccccc2s1 [6a, N′-(4-Hydroxybenzylidene)benzo[d]thiazole-2-carbohydrazide]",–,–,–
80.9 ± 3.7,–,–,"COc1ccc(C=NNC(=O)c2nc3ccccc3s2)cc1O [6c, N'-(3-Hydroxy-4-methoxybenzylidene)benzo[d]thiazole-2-carbohydrazide]",58.1,–,–
–,–,–,"CS(=O)(=O)Oc1ccc(C=NNC(=O)c2nc3ccccc3s2)cc1 [6d, 4-((2-(Benzo[d]thiazole-2-carbonyl)hydrazono)methyl)phenyl methanesulfonate]",62.5,66.7,66.5
–,81.4 ± 1.9,90.6 ± 2.7,"COc1cc(C=NNC(=O)c2nc3ccccc3s2)ccc1OS(C)(=O)=O [6e, 4-((2-(Benzo[d]thiazole-2-carbonyl)hydrazono)methyl)-2-methoxyphenyl methanesulfonate]",–,61.1,60.8
–,–,–,"COc1ccc(C=NNC(=O)c2nc3ccccc3s2)cc1OS(C)(=O)=O [6f, 5-((2-(Benzo[d]thiazole-2-carbonyl)hydrazono)methyl)-2-methoxyphenyl methanesulfonate]",–,62.8,–
–,–,–,"CCS(=O)(=O)Oc1ccc(C=NNC(=O)c2nc3ccccc3s2)cc1 [6g, 4-((2-(Benzo[d]thiazole-2-carbonyl)hydrazono)methyl)phenyl ethanesulfonate]",62.3,68.6,74.8
–,–,–,"CCS(=O)(=O)Oc1ccc(C=NNC(=O)c2nc3ccccc3s2)cc1OC [6h, 4-((2-(Benzo[d]thiazole-2-carbonyl)hydrazono)methyl)-2-methoxyphenyl ethanesulfonate]",–,55.2,63.4
–,–,–,"CCCS(=O)(=O)Oc1ccc(C=NNC(=O)c2nc3ccccc3s2)cc1 [6j, 4-((2-(Benzo[d]thiazole-2-carbonyl)hydrazono)methyl)phenyl propane-1-sulfonate]",–,68.5,62.3
–,–,–,"CCCS(=O)(=O)Oc1ccc(C=NNC(=O)c2nc3ccccc3s2)cc1OC [6k, 4-((2-(Benzo[d]thiazole-2-carbonyl)hydrazono)methyl)-2-methoxyphenyl propane-1-sulfonate]",59.6,77.2,64.6
